Reference: ChEMBL document CHEMBL3399918, “In vitro radical scavenging and cytotoxic activities of novel hybrid selenocarbamates” (Bioorg Med Chem, 2015)
Calls of active or inactive are those of the source. No cut-off for these calls is given here.

Columns and labels:
[1] = Cytotoxicity against human 184B5 cells after 72 hrs by MTT assay; assay type: cell-based; details: for GI50 at 72 h: 184B5 cells; for LC50 / TGI: 184b5, 72 h
In short: (§1)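 Non-malignant lines: 184B5 (normal breast) in Hams F-12/DMEM (50:50) with published supplements; BEAS-2B (bronchial epithelium) in Hams F-12/DMEM (50:50) with 10% foetal calf serum, 2 mM L-glutamine, penicillin/streptomycin. Compounds at five concentrations, 0.01–100 μM, 72 h, 37 °C, 5% CO2; MTT read-out. GI50, TGI, LC50 relative to untreated controls; ≥3 independent experiments in quadruplicate.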

[2] = system: HT-29; test: Cytotoxicity against human HT-29 cells after 72 hrs by MTT assay; assay type: functional; details: HT-29, 72 h
In short: (§2)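 CCRF-CEM, HT-29, PC-3 and HTB-54 cells grown in RPMI 1640 with 10% foetal calf serum, 2 mM L-glutamine, penicillin/streptomycin, 10 mM HEPES (pH 7.4). Five concentrations, 0.01–100 μM, 72 h at 37 °C, 5% CO2; MTT read-out. GI50, TGI and LC50 versus untreated controls; at least 3 independent experiments in quadruplicate.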

[3] = Antioxidant activity assessed as ABTS radical scavenging activity by measuring Trolox equivalent antioxidant capacity after 6 mins; assay type: physicochemical; details: 0.1 h
In short: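 ABTS dissolved in deionized water at 1 mg/mL, oxidised to radical cation with potassium persulfate (2.45 mM final), kept overnight at room temperature in dark, then diluted with 50% ethanol to A741 = 0.700 ± 0.02. Compound (1 mg/mL ethanol stock) added 1:10 (0.1 mg/mL); A741 decrease read after 6 min against 50% ethanol blank. Trolox positive control; quadruplicate; TEAC from calibration curve.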

[4] = system: CCRF-CEM; test: Cytotoxicity against human CCRF-CEM cells after 72 hrs by MTT assay; assay type: functional; in short: as §2
[5] = Cytotoxicity against human BEAS2B cells after 72 hrs by MTT assay; assay type: cell-based, BEAS-2B; details: for GI50 at 72 h: BEAS2B cells; for LC50 / TGI: beas-2b, 72 h; in short: as §1
[6] = Cytotoxicity against human PC3 cells after 72 hrs by MTT assay; assay type: functional; details: PC-3, 72 h; in short: as §2
[7] = system: MCF7; test: Cytotoxicity against human MCF7 cells after 72 hrs by MTT assay; assay type: functional; details: MCF7, 72 h; for CC50: read-out: LC50 (the source's name)
In short: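 MCF-7 cells grown in EMEM with 10% foetal calf serum, 2 mM L-glutamine, 100 units/mL penicillin, 100 µg/mL streptomycin. Exposed to five concentrations between 0.01 and 100 μM for 72 h, 37 °C, humidified 5% CO2; MTT read-out. GI50, TGI, LC50 relative to untreated controls; ≥3 independent experiments in quadruplicate.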

[8] = Antioxidant activity assessed as ABTS radical scavenging activity at 0.1 mg/ml after 6 mins; assay type: physicochemical; details: 0.1 h
In short: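 Diluted with 50% ethanol to A741 0.700 ± 0.02. A741 decrease read after 6 min against a 50% ethanol blank. % scavenged relative to a vehicle-plus-radical control. Quadruplicate.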

[9] = Antioxidant activity assessed as DPPH radical scavenging activity at 0.5 mg/ml after 180 mins; assay type: physicochemical; details: 3 h
In short: (§3)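 Compounds in absolute ethanol, serially diluted from 1 mg/mL, mixed 1:1 with […] in ethanol. Final range 0.016–0.5 mg/mL, 6 concentrations. Incubated at 37 °C in the dark, with decolourisation followed at 517 nm at several time intervals. % scavenged = (A vehicle control − A sample)/A control × 100. Quadruplicate; mean ± SD.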

[10] = Cytotoxicity against human HTB-54 cells after 72 hrs by MTT assay; assay type: functional; details: HTB-54, 72 h; for CC50: read-out: LC50 (the source's name); in short: as §2
[11] = Glutathione peroxidase-like activity assessed as reduction in H2O2 reduction by tiophenol based UV absorption spectrometry
In short: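 Iwaoka–Tomoda thiophenol method. Compound in ethanol at 0.1 mg/mL, mixed in equal volumes with 2 mM PhSH in ethanol and 5 mM H2O2 in ethanol (stock concentrations). Data collected every 5 s. Negative control contained compound, vehicle and PhSH without H2O2. Triplicate; mean ± SD.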

[12] = Glutathione peroxidase-like activity assessed as reduction in H2O2 reduction at 0.033 mg/ml by tiophenol based UV absorption spectrometry
In short: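 Iwaoka–Tomoda method: compound in ethanol (0.1 mg/mL stock) mixed in equal volumes with 2 mM PhSH and 5 mM H2O2 (both ethanol stocks), thiophenol-driven catalytic H2O2 reduction. Data collected every 5 s. Negative control without H2O2 (compound, vehicle, PhSH). Triplicate.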

[13] = Antioxidant activity assessed as DPPH radical scavenging activity at 0.25 mg/ml; assay type: physicochemical; details: TDE = time-dependent effect; in short: as §3

| Compound | GI50 at 72 h [1] [µM] | LC50 [1] [µM] | TGI [1] [µM] | GI50 [2] [µM] | LC50 [2] [µM] | TGI [2] [µM] | GI50 [4] [µM] | LC50 [4] [µM] | TGI [4] [µM] | GI50 at 72 h [5] [µM] | LC50 [5] [µM] | TGI [5] [µM] | GI50 [6] [µM] | LC50 (concentration causing 50% net cell kill) [6] [µM] | TGI [6] [µM] | GI50 [7] [µM] | TGI [7] [µM] | CC50 [7] [µM] | inhibition (INH) [8] [%] | inhibition (INH) [9] [%] | also measured |
| --- | --- | --- | --- | --- | --- | --- | --- | --- | --- | --- | --- | --- | --- | --- | --- | --- | --- | --- | --- | --- | --- |
| CCCOC(=O)Nc1ccc([Se][Se]c2ccc(NC(=O)OCCC)cc2)cc1 | 7.2 | 62 | 24.5 | 18.3 | 76.1 | 47.2 | 4.3 | 49.1 | 8.8 | 14.4 | 72.2 | 43.3 | 18.4 | 71.5 | 45 | 31.7 | 55.8 | 80 | 22.5 | 52.4 | Activity [3]: 14.5 µg/µL; GI50 [10]: 48.5 µM; TGI [10]: 68.4 µM; CC50 [10]: 88.3 µM |
| COc1ccc(OC(=O)Nc2ccc([Se][Se]c3ccc(NC(=O)Oc4ccc(OC)cc4)cc3)cc2)cc1 | 3.4 | 43.5 | 8.1 | 13 | 79.2 | 46.1 | 5.3 | 63.1 | 25.8 | 0.6 | 62.3 | 19.9 | 4.4 | 64.6 | 28.2 | 9.7 | 42.8 | 76.8 | > 25 | > 50 | Activity [11]: inactive; GI50 [10]: 18 µM; TGI [10]: 46.3 µM; CC50 [10]: 74.5 µM |
| C=CCOC(=O)Nc1ccc([Se][Se]c2ccc(NC(=O)OCC=C)cc2)cc1 | 6.4 | 60.4 | 21.5 | 25.9 | 79.5 | 52.7 | 4.6 | 46.9 | 8.7 | 14.3 | 71.4 | 42.9 | 25 | 74.7 | 49.9 | 20.8 | 47.2 | 73.6 | 10.9 | 30 | Activity [3]: 5.5 µg/µL; GI50 [10]: 29.8 µM; TGI [10]: 56.6 µM; CC50 [10]: 83.3 µM |
| CCOC(=O)Nc1ccc([Se]C#N)cc1 | 5.5 | 59 | 18.6 | 9.3 | 66.6 | 38 | 9.8 | 68.8 | 39.1 | 21.7 | 72.2 | 46.9 | 9.9 | 68.4 | 39.2 | 8.9 | 36.7 | 67.8 | 26.3 | 37 | Activity [12]: Active; Activity [3]: 17.4 µg/µL; GI50 [10]: 24.9 µM; TGI [10]: 49.3 µM; CC50 [10]: 72.7 µM |
| CCCCOC(=O)Nc1ccc([Se][Se]c2ccc(NC(=O)OCCCC)cc2)cc1 | 7.2 | 63.1 | 26 | 27.6 | 82.4 | 55 | 16.7 | 72.3 | 44.5 | 24.2 | 75 | 49.6 | 28.6 | 76.4 | 52.5 | 17.3 | 46.3 | 75.2 | 7.3 | 36.1 | Activity [3]: 2.67 µg/µL; GI50 [10]: 35.2 µM; TGI [10]: 57.3 µM; CC50 [10]: 79.4 µM |
| CC(C)COC(=O)Nc1ccc([Se][Se]c2ccc(NC(=O)OCC(C)C)cc2)cc1 | 5.5 | 56.6 | 10.5 | 19.9 | 77.4 | 48.6 | 9.8 | 70.2 | 39.8 | 13.1 | 72.4 | 42.7 | 24.2 | 73.7 | 48.9 | 19 | 49.7 | 80.5 | 29.6 | 66.5 | Activity [11]: inactive; Activity [3]: 20 µg/µL; inhibition (INH) [13]: tde; GI50 [10]: 29 µM; TGI [10]: 52.9 µM; CC50 [10]: 76.9 µM |
| CCCCOC(=O)Nc1ccc([Se]C#N)cc1 | 5.3 | 56.8 | 14.5 | 8.1 | 63.7 | 31.3 | 6.5 | 63.5 | 27.9 | 5 | 54.5 | 12.2 | 12.4 | 69.3 | 40.8 | 6.6 | 20.2 | 59.7 | 12.6 | 6.6 | Activity [3]: 6.77 µg/µL; GI50 [10]: 17.2 µM; TGI [10]: 43.4 µM; CC50 [10]: 69.5 µM |
| CCOC(=O)Nc1ccc([Se][Se]c2ccc(NC(=O)OCC)cc2)cc1 | 5.7 | 58.7 | 16.7 | 26 | 76.1 | 51.1 | 24.6 | 74.3 | 49.5 | 16.1 | 71.9 | 44 | 28.8 | 75.7 | 52.2 | 9.9 | 39 | 68.3 | 21.3 | 37 | Activity [3]: 13.6 µg/µL; GI50 [10]: 31.2 µM; TGI [10]: 56.6 µM; CC50 [10]: 82 µM |
